Data set [1] addresses T1, Metabotropic glutamate receptor 1 (Rattus norvegicus, UniProt P23385). Kind of data set: Allosteric antagonist activity at mGluR1 in Sprague-Dawley rat cerebellar granule cells assessed as accumulation of [3H]inositol phosphate by liquid scintillation counting. Type of data set: functional. In outline: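 Cerebellar granule cells from P8 Sprague Dawley rats grown in BEM with 10% foetal calf serum and 2 mM glutamine. At 6 DIV switched to inositol-free DMEM with [3H]-myo-inositol (0.5 µCi/100 µl/well) for 48 h. Cells preincubated 15 min at 37 °C in Locke's buffer (20 mM LiCl, pH 7.4), then 45 min with agonists/test ligands. Lysed with 0.1 M HCl 10 min on ice. Inositol phosphates isolated on formate columns, eluted with 1 M ammonium formate/0.1 M formic acid, counted by liquid scintillation.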

Data set [2] has as its target T1, Metabotropic glutamate receptor 1. Kind of data set: Displacement of [3H]E-3-(2-chloro-8-methylquinolin-3-yl)-1-(thiophen-2-yl)prop-2-en-1-one from mGluR1 in rat cerebellar membrane after 14 to 16 hrs by scintillation counting. Type of data set: cell membranes, Cerebellum. (In general: Displacement assays read how much labelled ligand stays bound in the presence of the test substance.)

Data set [3] has as its target Metabotropic glutamate receptor 5 (Rattus norvegicus, UniProt P31424). Description: Displacement of [3H]MPEP from mGluR5 in rat cortical membrane after 60 mins by liquid scintillation counting. Type of data set: cell membranes. In outline:
(§1)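 Rat cortical membranes, 125–250 µg protein, incubated with 5 nM [3H]-MPEP (50.2 Ci/mmol) and varying concentrations of test agent. Filters rinsed, and bound radioactivity counted by liquid scintillation.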

The next data set is filed under the species Rattus norvegicus. Description: Selectivity ratio of Ki for mGluR5 in rat cortical membrane to Ki for mGluR1 in rat cerebellar membrane. Type of data set: cell membranes.
The nature of data set [4]: Solubility in water. The settings on record: buffer. Type of data set: physicochemical.
In data set [5] the target is Metabotropic glutamate receptor 1 (Homo sapiens, UniProt Q13255). Description: Binding affinity to human GluR1 by FLIPR assay.
The target of data set [6] is Metabotropic glutamate receptor 5 (Rattus norvegicus) (UniProt P31424). Kind of data set: Binding affinity to GluR5 in rat cortical membrane up to 10 uM. Type of data set: cell membranes. In outline:
as §1

The values that follow come from ChEMBL document CHEMBL1153061, “Synergism of virtual screening and medicinal chemistry: identification and optimization of allosteric antagonists of metabotropic glutamate receptor 1” (Bioorg Med Chem, 2009).

Calls of active or inactive are those of the source. The calls are words filed in the database; no cut-off is given here.

The term IC50 denotes the concentration that inhibits the measured activity by half. The term Ki denotes a measure of affinity in units of concentration, obtained from inhibition or displacement. High values mean weaker binding, low ones tighter binding.

T1 sequence (P23385 whole entry): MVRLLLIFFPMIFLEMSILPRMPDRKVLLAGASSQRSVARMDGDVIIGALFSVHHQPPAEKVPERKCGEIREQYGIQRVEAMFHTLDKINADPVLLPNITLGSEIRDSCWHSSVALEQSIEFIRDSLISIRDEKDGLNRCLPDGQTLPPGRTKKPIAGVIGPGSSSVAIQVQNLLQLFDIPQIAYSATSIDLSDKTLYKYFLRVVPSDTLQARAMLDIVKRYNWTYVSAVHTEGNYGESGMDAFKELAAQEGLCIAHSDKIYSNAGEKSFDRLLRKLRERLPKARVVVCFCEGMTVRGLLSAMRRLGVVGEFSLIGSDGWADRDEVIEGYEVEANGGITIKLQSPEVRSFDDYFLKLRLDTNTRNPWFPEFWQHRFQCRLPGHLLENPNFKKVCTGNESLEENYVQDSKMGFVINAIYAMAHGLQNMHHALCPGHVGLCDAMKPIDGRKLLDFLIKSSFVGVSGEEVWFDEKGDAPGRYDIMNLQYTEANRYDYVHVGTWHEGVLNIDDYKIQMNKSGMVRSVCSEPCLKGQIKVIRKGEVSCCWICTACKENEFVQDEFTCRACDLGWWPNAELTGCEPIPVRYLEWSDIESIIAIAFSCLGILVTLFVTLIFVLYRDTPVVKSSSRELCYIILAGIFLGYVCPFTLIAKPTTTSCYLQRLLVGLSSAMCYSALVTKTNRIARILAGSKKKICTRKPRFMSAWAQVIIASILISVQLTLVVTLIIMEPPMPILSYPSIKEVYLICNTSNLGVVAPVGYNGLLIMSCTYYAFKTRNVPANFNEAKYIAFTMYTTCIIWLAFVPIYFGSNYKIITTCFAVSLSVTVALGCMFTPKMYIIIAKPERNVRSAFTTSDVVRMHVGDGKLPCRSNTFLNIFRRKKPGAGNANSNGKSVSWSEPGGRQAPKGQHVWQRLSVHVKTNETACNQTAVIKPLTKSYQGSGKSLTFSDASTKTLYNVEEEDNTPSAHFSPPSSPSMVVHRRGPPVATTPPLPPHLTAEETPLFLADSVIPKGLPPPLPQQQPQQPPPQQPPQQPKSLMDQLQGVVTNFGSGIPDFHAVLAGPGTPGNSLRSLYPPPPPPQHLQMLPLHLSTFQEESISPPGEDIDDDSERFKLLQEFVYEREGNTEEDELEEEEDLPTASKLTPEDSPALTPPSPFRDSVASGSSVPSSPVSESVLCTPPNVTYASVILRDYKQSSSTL
Chain of Metabotropic glutamate receptor 5 (P31424 whole entry): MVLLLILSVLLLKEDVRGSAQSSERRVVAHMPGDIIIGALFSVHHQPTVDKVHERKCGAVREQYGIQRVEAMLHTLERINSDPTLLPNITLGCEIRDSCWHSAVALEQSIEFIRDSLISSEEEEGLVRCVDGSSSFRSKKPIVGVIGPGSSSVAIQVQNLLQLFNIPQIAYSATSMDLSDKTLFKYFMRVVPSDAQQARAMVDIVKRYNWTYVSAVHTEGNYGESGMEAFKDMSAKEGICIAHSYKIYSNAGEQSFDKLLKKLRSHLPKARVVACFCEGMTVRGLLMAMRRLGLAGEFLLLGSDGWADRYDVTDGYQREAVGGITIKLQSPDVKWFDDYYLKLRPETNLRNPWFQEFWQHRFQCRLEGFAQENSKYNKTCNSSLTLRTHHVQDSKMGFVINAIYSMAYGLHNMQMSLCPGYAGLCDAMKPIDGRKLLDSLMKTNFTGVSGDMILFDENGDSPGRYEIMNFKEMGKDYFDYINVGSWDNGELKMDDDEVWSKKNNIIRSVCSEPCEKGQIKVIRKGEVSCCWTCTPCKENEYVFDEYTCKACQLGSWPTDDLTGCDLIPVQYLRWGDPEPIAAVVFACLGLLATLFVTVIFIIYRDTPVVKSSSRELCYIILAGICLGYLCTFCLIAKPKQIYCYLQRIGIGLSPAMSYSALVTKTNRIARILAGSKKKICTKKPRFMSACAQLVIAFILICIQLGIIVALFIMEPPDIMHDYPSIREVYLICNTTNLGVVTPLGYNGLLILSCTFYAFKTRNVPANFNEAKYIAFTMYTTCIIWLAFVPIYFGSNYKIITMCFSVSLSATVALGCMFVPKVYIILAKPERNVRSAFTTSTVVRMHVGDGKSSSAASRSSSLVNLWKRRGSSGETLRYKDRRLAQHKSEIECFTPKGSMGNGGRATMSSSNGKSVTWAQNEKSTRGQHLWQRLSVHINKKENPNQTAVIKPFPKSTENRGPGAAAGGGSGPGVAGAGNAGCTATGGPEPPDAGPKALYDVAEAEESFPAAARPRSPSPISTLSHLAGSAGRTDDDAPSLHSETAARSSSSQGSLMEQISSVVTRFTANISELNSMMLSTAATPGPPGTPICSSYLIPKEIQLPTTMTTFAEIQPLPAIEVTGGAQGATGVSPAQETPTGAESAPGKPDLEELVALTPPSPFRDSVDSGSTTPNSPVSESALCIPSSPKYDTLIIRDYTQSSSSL
Chain of Metabotropic glutamate receptor 1 (Homo sapiens, UniProt Q13255) (Q13255 whole entry): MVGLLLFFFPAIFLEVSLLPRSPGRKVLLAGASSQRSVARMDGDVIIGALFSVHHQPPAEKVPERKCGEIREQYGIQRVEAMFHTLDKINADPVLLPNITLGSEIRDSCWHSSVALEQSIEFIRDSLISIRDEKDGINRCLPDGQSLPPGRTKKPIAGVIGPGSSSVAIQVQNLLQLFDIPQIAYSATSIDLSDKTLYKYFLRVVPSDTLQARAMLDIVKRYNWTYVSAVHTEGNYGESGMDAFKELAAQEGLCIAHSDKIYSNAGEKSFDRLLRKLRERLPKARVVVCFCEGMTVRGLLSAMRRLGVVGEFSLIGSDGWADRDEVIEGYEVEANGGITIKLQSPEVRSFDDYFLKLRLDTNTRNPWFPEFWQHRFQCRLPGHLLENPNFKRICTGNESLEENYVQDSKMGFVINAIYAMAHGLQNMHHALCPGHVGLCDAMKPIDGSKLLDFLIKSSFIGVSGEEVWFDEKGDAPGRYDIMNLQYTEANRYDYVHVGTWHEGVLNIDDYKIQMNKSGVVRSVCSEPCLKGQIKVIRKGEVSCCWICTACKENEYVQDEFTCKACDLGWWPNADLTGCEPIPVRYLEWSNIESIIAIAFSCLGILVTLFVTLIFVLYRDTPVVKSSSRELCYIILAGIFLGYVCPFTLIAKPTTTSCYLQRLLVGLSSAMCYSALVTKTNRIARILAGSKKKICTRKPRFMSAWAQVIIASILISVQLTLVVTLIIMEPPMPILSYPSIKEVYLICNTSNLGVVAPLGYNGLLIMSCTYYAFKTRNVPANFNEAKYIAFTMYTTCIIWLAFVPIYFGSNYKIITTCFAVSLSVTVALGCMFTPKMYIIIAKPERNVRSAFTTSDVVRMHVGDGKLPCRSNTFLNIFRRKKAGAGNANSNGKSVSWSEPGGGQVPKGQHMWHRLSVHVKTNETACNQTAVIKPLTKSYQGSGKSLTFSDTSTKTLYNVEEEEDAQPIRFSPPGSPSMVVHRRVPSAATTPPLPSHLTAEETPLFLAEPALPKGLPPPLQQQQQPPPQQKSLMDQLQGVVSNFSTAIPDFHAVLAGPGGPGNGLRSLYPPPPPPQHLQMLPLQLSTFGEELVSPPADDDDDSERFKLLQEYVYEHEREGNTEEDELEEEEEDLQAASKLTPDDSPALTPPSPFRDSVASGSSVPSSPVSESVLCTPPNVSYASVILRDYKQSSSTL
Chain of Metabotropic glutamate receptor 5 (Rattus norvegicus) (P31424 21-1203 limits assumed): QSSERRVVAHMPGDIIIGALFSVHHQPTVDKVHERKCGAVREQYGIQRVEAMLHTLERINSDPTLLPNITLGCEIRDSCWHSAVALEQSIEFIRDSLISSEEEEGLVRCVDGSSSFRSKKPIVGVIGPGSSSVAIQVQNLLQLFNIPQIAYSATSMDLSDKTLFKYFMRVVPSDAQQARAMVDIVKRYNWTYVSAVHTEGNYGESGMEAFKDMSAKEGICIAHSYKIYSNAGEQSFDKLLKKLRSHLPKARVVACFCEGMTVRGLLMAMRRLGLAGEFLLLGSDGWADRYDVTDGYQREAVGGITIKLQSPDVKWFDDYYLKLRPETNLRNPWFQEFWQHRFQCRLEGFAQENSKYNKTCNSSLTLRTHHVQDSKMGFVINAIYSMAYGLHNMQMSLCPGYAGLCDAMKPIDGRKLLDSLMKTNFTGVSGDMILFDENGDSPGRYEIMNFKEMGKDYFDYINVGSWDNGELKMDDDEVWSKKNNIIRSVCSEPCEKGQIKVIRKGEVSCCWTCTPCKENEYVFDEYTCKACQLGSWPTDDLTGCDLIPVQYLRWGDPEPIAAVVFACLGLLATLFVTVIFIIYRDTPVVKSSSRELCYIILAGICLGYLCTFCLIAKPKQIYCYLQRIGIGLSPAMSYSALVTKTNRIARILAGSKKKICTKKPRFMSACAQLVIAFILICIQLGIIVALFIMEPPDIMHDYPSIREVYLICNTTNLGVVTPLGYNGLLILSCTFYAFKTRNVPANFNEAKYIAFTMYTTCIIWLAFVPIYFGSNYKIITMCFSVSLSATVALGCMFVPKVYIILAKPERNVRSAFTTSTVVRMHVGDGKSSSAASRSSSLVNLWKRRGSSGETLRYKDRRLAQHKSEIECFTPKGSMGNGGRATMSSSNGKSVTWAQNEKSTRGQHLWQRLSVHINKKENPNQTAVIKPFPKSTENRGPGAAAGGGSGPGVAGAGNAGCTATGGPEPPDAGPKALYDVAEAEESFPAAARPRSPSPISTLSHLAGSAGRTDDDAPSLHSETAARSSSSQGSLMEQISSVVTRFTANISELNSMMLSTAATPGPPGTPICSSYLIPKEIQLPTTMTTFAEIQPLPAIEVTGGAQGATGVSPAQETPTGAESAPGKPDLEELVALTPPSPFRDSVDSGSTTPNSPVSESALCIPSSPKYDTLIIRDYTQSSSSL

Regarding `O=C(c1ccccc1)c1ccc(/N=C/c2ccc(Br)cc2)cc1`, the IC50 in data set [1] is > 40 µM. Further, the Ki in data set [2] was > 40 µM.

As for `COc1ccc(C(=O)c2ccc(C(=O)c3ccc(C)c(OC)c3)cc2)cc1C`, the IC50 in data set [1] is > 40 µM. In addition, the Ki in data set [2] was > 40 µM.

Consider `CC(=O)c1ccc(OC(=O)c2ccc(-c3ccccc3)cc2)cc1`, for which the IC50 in data set [1] was > 40 µM. In addition, the Ki in data set [2] is > 40 µM.

Turning to `O=C(/C=C/c1ccc(Cl)cc1)c1ccc(Oc2ccccc2)cc1`, the 50% inhibitory concentration (IC50) in data set [1] came out at 30 µM. In data set [2], the Ki is > 40 µM.

For the molecule `CC(CC(=O)c1ccc2c(c1)OCCO2)c1ccccc1` (configuration not stated), the IC50 in data set [1] came out at 10.6 µM. Besides, the Ki in data set [2] amounted to 36.2 µM.

On to `O=C(/C=C/c1cnc2ccccc2c1)C1CC1`, for which the Ki in data set [3] and in data set [2] was > 100 µM throughout.

`CC(Oc1ccc2c(c1)oc(=O)c1ccccc12)c1ccccc1` (configuration not stated): the IC50 in data set [1] is > 40 µM. The Ki in data set [2] is > 40 µM.

With `CCOc1ccc(C(=O)/C=C/c2ccc(OCc3ccc(Cl)cc3Cl)cc2)cc1`, the IC50 in data set [1] is > 40 µM. Further, the Ki in data set [2] is > 40 µM.

For `O=C(/C=C/c1cnc2ccccc2c1)C12CC3CC(CC(C3)C1)C2`, the figures for the Ki in data set [3] and in data set [2] were 0.807 µM and 0.021 µM, respectively. The Ratio Ki in the data set filed under Rattus norvegicus was 29.9.

As to `Cc1ccc(C(=O)c2ccc(Oc3ccccc3)cc2)cc1C`, the IC50 in data set [1] worked out at 15.3 µM. Moreover, in data set [2], the Ki is > 40 µM.

Turning to `Cc1cccc2cc(/C=C/C(=O)c3ccccc3)c(Cl)nc12`, the Ki was > 100 µM in data set [3] and > 40 µM in data set [2]. For the same molecule, in data set [1], the IC50 was found to be 8.5 µM.

For the molecule `O=c1cc(-c2ccccc2)c2ccc(OCc3cccc(Oc4ccccc4)c3)cc2o1`, the IC50 in data set [1] was > 40 µM. Further, the Ki in data set [2] was > 40 µM.

As to `COc1ccc(/C=C/C(=O)C23CC4CC(CC(C4)C2)C3)cc1C`, the Ki was 5.15 µM in data set [3] and 0.294 µM in data set [2]. The Ratio Ki in the data set filed under Rattus norvegicus was determined as 17.5.

Consider `CCCCCCOc1ccc(C(=O)Oc2ccc(C3CCCCC3)cc2)cc1`, for which, in data set [1], the IC50 is > 40 µM. Besides, the Ki in data set [2] was > 40 µM.

Turning to `O=C(C1CC1c1ccc(N2CCOCC2)nc1)C12CC3CC(CC(C3)C1)C2` (configuration not stated), the solubility entry in data set [4] is “Soluble”. Also, the Ki was 27.8 µM in data set [3], 0.11 µM in data set [5] and 0.024 µM in data set [2]. The Ratio Ki in the data set filed under Rattus norvegicus turned out to be 1160.

Consider `CCCCCCc1cc2c3c(c(=O)oc2cc1OC)CCC3`, for which the IC50 in data set [1] is 23.9 µM. For the same molecule, the Ki in data set [2] is > 40 µM.

Take `COc1ccc(-c2cc(C)nc(-c3ccc(OC)c(Br)c3)c2)cc1Br`: the IC50 in data set [1] is > 40 µM. In addition, in data set [2], the Ki is > 40 µM.

On to `O=C(C1CC1c1cnc2ccccc2c1)C12CC3CC(CC(C3)C1)C2` (configuration not stated), for which the Ki is > 100 µM in data set [3] and 0.137 µM in data set [2]. In data set [6], the result was inactive. In the data set listed under Rattus norvegicus, the Ratio Ki is > 730.

In the case of `CCn1c2ccccc2c2cc(/C=N/c3ccc(C)c(F)c3)ccc21`, the IC50 in data set [1] was > 40 µM. In addition, in data set [2], the Ki is > 40 µM.

For `CCCCC1CCC(C(=O)Oc2ccc(C(C)=O)cc2)CC1` (configuration not stated), the IC50 in data set [1] was > 40 µM. In addition, the Ki in data set [2] is > 40 µM.

With `COc1ccc(C(=O)/C=C/c2ccc(OC3CSC3)cc2)cc1`, the IC50 in data set [1] was > 40 µM. Besides, in data set [2], the Ki is > 40 µM.

On to `CC(C)(C)C(=O)/C=C/c1cnc2ccccc2c1`, for which the Ki stood at 30.6 µM in data set [3] and 5.23 µM in data set [2]. Further, in the data set filed under Rattus norvegicus, the Ratio Ki came out at 5.9.

`COc1ccc(C(=O)/C=C/c2cc3ccc(C)cc3nc2Cl)cc1`: the Ki was > 100 µM in data set [3] and > 40 µM in data set [2]. In addition, the IC50 in data set [1] came to 39.3 µM.

For the molecule `O=c1cc(-c2ccccc2)c2cc(Cl)c(OCc3ccc(F)cc3)cc2o1`, the IC50 in data set [1] was > 40 µM. The Ki in data set [2] was > 40 µM.

As for `Cc1ccc2nc(Cl)c(/C=C/C(=O)c3cccs3)cc2c1`, the values for the Ki in data set [3] and in data set [2] were > 100 µM and 9.93 µM, respectively. Further, the IC50 in data set [1] was found to be 0.74 µM.

`O=C(/C=C/c1ccc2c(c1)OCCO2)C12CC3CC(CC(C3)C1)C2`: the values for the Ki in data set [3] and in data set [2] were 6.23 µM and 0.641 µM, respectively. In addition, the Ratio Ki in the data set listed under Rattus norvegicus is 9.72.

Take `O=c1cc(-c2ccccc2)c2ccc(OCc3ccc(F)cc3)cc2o1`: the IC50 in data set [1] is 23.9 µM. For the same molecule, the Ki in data set [2] is > 40 µM.

In the case of `Cc1ccc2cc(/C=C/C(=O)c3cccs3)c(Cl)nc2c1`, the results for the Ki in data set [3] and in data set [2] were > 100 µM and 17.2 µM, respectively. Besides, the IC50 in data set [1] came to 2.97 µM.

As to `COc1ccc(C2CC2C(=O)C23CC4CC(CC(C4)C2)C3)cn1` (configuration not stated), the Ki in data set [3] was found to be 18.4 µM; in data set [2], 0.304 µM. In addition, the Ratio Ki in the data set filed under Rattus norvegicus stood at 60.5.

As for `Cc1ccc2cc(/C=C/C(=O)c3c(C)coc3C)c(Cl)nc2c1`, the Ki in data set [3] was > 100 µM; in data set [2], > 40 µM. Further, in data set [1], the IC50 was > 40 µM.

`Cc1ccc2nc(Cl)c(/C=C/C(=O)c3ccccc3)cc2c1`: the inhibition constant (Ki) is > 100 µM in data set [3] and 9.18 µM in data set [2]. Further, in data set [1], the IC50 turned out to be 1.7 µM.

In the case of `O=C(c1ccc(Cl)cc1)c1ccc2c(c1)CCCCO2`, the IC50 in data set [1] was > 40 µM. In addition, in data set [2], the Ki is > 40 µM.

On to `COc1cc2c(cc1OC)C(Cc1ccccc1)=NC(C)(C)C2`, for which the IC50 in data set [1] is > 40 µM. In addition, the Ki in data set [2] is > 40 µM.

On to `O=C(C1CC1c1cccnc1)C12CC3CC(CC(C3)C1)C2` (configuration not stated), for which the Ki in data set [3] was 22.9 µM; in data set [2] it was 7.04 µM. Moreover, in the data set filed under Rattus norvegicus, the Ratio Ki worked out at 3.26.

For `CCCCCc1ccc(-c2ccc(OC(=O)C3CCC(CC)CC3)cc2)nc1` (configuration not stated), the IC50 in data set [1] was determined as 22.5 µM. The Ki in data set [2] is > 40 µM.

For `COc1ccc(C(=O)/C=C/c2cc3cc(C)ccc3nc2Cl)cc1`, the Ki in data set [3] is > 100 µM; in data set [2] it was > 40 µM. Besides, the concentration for half-maximal inhibition (IC50) in data set [1] came to 20.5 µM.

On to `CCCCOc1ccc(-c2nnc(-c3ccc(-c4ccccc4)cc3)s2)cc1`, for which the IC50 in data set [1] turned out to be 28.4 µM. The Ki in data set [2] is > 40 µM.
